This passage reports inhibition, Activity and IC50 results from ChEMBL document CHEMBL1641530, “Silanetriols as in vitro inhibitors for AChE” (Bioorg Med Chem Lett, 2011).

The target in test [1] is Acetylcholinesterase (Electrophorus electricus) (UniProt O42275). Description: Irreversible inhibition of Electrophorus electricus AChE by Ellman's method. A digest of the protocol:
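Reversibility was probed by following AChE inhibition over time in the modified Ellman assay (acetylthiocholine substrate). Activity is referred to solvent control. Mean ± SEM of at least eight independent experiments.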

The target is the same in test [2]. Put plainly: Inhibition of Electrophorus electricus AChE at 100 uM by Ellman's method relative to control. A digest of the protocol: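 Modified colorimetric Ellman assay: AChE hydrolyses acetylthiocholine to thiocholine. Final compound concentration 100 µM, read after 15 min. […] Mean ± SEM of at least eight independent experiments.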
Test [3] relates to MRC5. Put plainly: Cytotoxicity against human MRC5 after 45 hrs by XTT proliferation assay. The test is classed as functional, cell-based. In a few lines:
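Human fetal lung fibroblasts (MRC-5) treated with compound, then XTT added at 1, 15 and 41 h. Dehydrogenase cleavage of XTT to orange formazan ran for 4 h and was read photometrically at two wavelengths. Viability is given relative to solvent-only cells. For the 15 h figure, mean ± SEM of at least six independent experiments.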

Test [4] has as its target Acetylcholinesterase (Electrophorus electricus, UniProt O42275). Put plainly: Inhibition of Electrophorus electricus AChE by Ellman's method. In a few lines:
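Ellman-type colorimetric assay with acetylthiocholine as substrate. Four concentrations between 30 and 300 µM were tested, inhibition taken as % of solvent control, and IC50 derived from the concentration–inhibition plot. Mean ± standard deviation of at least eight independent experiments.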

The source made the active and inactive calls. The calls are words filed in the database; no cut-off is given here.

Acetylcholinesterase (Electrophorus electricus), sequence (O42275 24-633 limits assumed): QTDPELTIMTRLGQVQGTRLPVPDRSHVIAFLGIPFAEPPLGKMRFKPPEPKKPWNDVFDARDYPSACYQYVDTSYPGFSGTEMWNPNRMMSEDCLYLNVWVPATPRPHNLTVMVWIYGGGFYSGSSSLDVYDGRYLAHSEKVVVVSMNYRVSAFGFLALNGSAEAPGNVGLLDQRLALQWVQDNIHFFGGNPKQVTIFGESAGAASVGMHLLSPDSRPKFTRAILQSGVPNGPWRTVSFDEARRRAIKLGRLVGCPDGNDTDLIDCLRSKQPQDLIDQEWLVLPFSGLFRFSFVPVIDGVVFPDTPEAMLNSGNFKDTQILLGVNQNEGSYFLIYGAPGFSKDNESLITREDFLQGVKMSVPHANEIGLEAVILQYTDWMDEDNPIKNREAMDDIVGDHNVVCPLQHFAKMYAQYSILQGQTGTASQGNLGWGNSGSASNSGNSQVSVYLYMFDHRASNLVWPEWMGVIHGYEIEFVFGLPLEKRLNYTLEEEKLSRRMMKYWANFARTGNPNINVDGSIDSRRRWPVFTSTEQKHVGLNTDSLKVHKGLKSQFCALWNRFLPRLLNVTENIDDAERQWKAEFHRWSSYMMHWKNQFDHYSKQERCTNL
Acetylcholinesterase, sequence (O42275 whole entry): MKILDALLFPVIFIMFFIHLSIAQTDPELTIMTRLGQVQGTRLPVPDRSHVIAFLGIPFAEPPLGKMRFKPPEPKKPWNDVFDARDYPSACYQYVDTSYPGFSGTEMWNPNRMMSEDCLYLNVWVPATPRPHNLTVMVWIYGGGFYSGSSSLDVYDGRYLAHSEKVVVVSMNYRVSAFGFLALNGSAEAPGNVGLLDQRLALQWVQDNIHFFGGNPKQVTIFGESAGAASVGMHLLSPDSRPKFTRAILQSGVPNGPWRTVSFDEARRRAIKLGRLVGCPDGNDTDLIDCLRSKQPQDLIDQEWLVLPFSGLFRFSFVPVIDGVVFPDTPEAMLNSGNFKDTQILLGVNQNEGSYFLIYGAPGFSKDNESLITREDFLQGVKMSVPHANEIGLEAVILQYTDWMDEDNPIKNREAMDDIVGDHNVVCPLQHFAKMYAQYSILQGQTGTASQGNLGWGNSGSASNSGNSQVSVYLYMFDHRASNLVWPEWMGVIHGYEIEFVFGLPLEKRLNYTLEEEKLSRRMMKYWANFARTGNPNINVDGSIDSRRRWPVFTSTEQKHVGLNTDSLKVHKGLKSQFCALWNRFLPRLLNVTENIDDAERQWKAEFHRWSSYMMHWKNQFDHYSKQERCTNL

Turning to `Cc1cc(C)c(-c2cccc(-c3c(C)cc(C)cc3C)c2[Si](O)(O)O)c(C)c1`, the inhibition entry in test [1] is “inactive”. In test [2], the inhibition was 12%. Also, the result in test [3] was inactive.

With `O[Si](O)(O)C1CCCCC1` [CYCLOHEXYLSILANETRIOL], in test [1], the inhibition entry is “inactive”. In test [2], this molecule came in with an inhibition of 45%. In test [4], this molecule gave an IC50 of 121 µM. The result in test [3] was inactive.

For `CCC(C)(C)[Si](O)(O)O`, the inhibition result in test [1] is “inactive”. This molecule also came in with an inhibition in test [2] of 10%. For the same molecule, the result in test [3] was inactive.
